What was measured:
Plasmodium falciparum = assay: In vitro inhibitory activity against Plasmodium falciparum; assay type: functional, organism-based
Mus musculus [1] = assay: In vivo average survival rate of mouse infected by T.b. rhodesiense was determined for a period of 60 days at dose of 5 mg/kg by p.o. administration; assay type: functional; conditions: route oral
Summary of the method: (§1)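 Mice infected with T. b. rhodesiense STIB900. Diamidines were given intraperitoneally and prodrugs orally, with an untreated infected control group. Parasitemia was monitored daily to day 14, then twice weekly to day 60. For relapsing mice, the day of death was recorded and survival time was averaged in days.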

[2] = system: Trypanosoma brucei rhodesiense; assay: In vitro inhibitory activity against T. b. rhodesiense; assay type: functional, organism-based
Mus musculus [3] = assay: No. of mice that survived T.b. rhodesiense infection and are parasite free for 60 days was determined at dose of 75 mg/kg by p.o. administration; 4 animals tested; assay type: functional; conditions: route oral
Summary of the method: (§2)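 Mice infected with T. b. rhodesiense STIB900. Diamidines were given intraperitoneally and prodrugs orally. An untreated infected group served as control. Parasitemia was checked daily up to day 14 post-infection, then twice weekly up to day 60. A cure was counted as a mouse that survived and stayed parasite-free for 60 days.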

Mus musculus [4] = assay: In vivo average survival rate of mouse infected by T.b. rhodesiense was determined for a period of 60 days at dose of 75 mg/kg by p.o. administration; assay type: functional; conditions: route oral; summary of the method: as §1
Mus musculus [5] = assay: No. of mice that survived T.b. rhodesiense infection and are parasite free for 60 days was determined at dose of 5 mg/kg by p.o. administration; 4 animals tested; assay type: functional; conditions: route oral; summary of the method: as §2
Nucleic Acid [6] = conditions: Bos taurus
Nucleic Acid [7] = system: Nucleic Acid
Mus musculus [8] = assay: No. of mice that survived T.b. rhodesiense infection and are parasite free for 60 days was determined at dose of 20 mg/kg by i.p. administration; 4 animals tested; assay type: functional; conditions: route intraperitoneal; summary of the method: as §2
Mus musculus [9] = assay: In vivo average survival rate of mouse infected by T.b. rhodesiense was determined for a period of 60 days at dose of 20 mg/kg by i.p. administration; assay type: functional; conditions: route intraperitoneal; summary of the method: as §1
Nucleic Acid [10] = system: Nucleic Acid; remark: listed apart in the source
Mus musculus [11] = assay: No. of mice that survived T.b. rhodesiense infection and are parasite free for 60 days was determined at dose 5 mg/kg of by p.o. administration; 4 animals tested; assay type: functional; conditions: route oral; summary of the method: as §2
Mus musculus [12] = assay: No. of mice that survived T.b. rhodesiense infection and are parasite free for 60 days was determined at dose of 100 mg/kg by p.o. administration; 4 animals tested; assay type: functional; conditions: route oral; summary of the method: as §2
Mus musculus [13] = assay: In vivo average survival rate of mouse infected by T.b. rhodesiense was determined for a period of 60 days at dose of 100 mg/kg by p.o. administration; assay type: functional; conditions: route oral; summary of the method: as §1
Mus musculus [14] = assay: No. of mice that survived T.b. rhodesiense infection and are parasite free for 60 days was determined at dose of 50 mg/kg by p.o. administration; 5 animals tested; assay type: functional; conditions: route oral; summary of the method: as §2
Mus musculus [15] = assay: In vivo average survival rate of mouse infected by T.b. rhodesiense was determined for a period of 60 days at dose of 50 mg/kg by p.o. administration; assay type: functional; conditions: route oral; summary of the method: as §1
Mus musculus [16] = assay: In vivo antitrypanosomal activity against T.b. rhodesiense mouse and no. of that survive and are parasite free for 60 days was determined at dose of 5 mg/kg by p.o. administration; 4 animals tested; assay type: functional; conditions: route oral; summary of the method: as §2
Mus musculus [17] = assay: No. of mice that survived T.b. rhodesiense infection and are parasite free for 60 days was determined at dose of 50 mg/kg by p.o. administration; 4 animals tested; assay type: functional; conditions: route oral; summary of the method: as §2

Row | SMILES | IC50 (Plasmodium falciparum) [µM] | IC50 [2] [µM] | ΔTm (Nucleic Acid [6]) | ΔTm (Nucleic Acid [7]) | Cures (Mus musculus [8]) | Survival (Mus musculus [9]) [days] | further results
1 | CONC(=N)c1ccc(-c2ccc(-c3ccc(C(=N)NOC)nc3)o2)cc1 | 8.5 | 6.5 |  |  |  |  | Survival (Mus musculus [1]): 34.25 days; Cures (Mus musculus [3]): 4; Survival (Mus musculus [4]): 60 days; Cures (Mus musculus [5]): 1
2 | N=C(N)c1ccc(Cc2ccc(-c3ccc(C(=N)N)nc3)o2)cc1 | 0.148 | 0.147 | 1.3 | 3.6 |  |  | 
3 | N=C(N)c1ccc(-c2ccc(-c3ccc(C(=N)N)nc3)o2)cc1 | 0.0183 | 0.0031 | 3.1 | 22.6 | 2 | 56.5 | 
4 | N=C(NO)c1cccc(-c2ccc(-c3ccc(/C(N)=N\O)cn3)o2)c1 | 41.5 | 13.3 |  |  |  |  | 
5 | CONC(=N)c1ccc(-c2ccc(-c3ccc(C(=N)NOC)cn3)s2)cc1 | 4.9 | 9.4 |  | 0 |  |  | 
6 | N=C(N)c1ccc(-c2ccc(-c3ccc(C(=N)N)nc3)o2)cn1 | 0.0039 | 0.007 | 8.2 |  | 3 | 59 | ΔTm (Nucleic Acid [10]): 18.5
7 | CO/N=C(\N)c1ccc(-c2ccc(-c3ccc(/C(N)=N/OC)cn3)o2)cc1 | 4.9 | 37.1 |  | 0.9 |  |  | Survival (Mus musculus [1]): 60 days; Cures (Mus musculus [11]): 4
8 | N=C(N)c1ccc(-c2ccc(-c3cccc(C(=N)N)c3)o2)nc1 | 0.0088 | 0.0407 | 3.3 | 7.3 | 0 | 26.25 | 
9 | N/C(=N\O)c1ccc(-c2ccc(-c3ccc(/C(N)=N\O)cn3)o2)nc1 | > 10.2 | 55.8 |  | 0.9 |  |  | Cures (Mus musculus [3]): 0; Survival (Mus musculus [4]): 18 days
10 | N=C(NO)c1ccc(-c2ccc(-c3ccc(/C(N)=N\O)cc3)s2)nc1 | > 10.4 |  |  |  |  |  | 
11 | N=C(NO)c1ccc(-c2ccc(-c3ccc(/C(N)=N/O)cn3)o2)cc1 | 4.3 | 120 |  |  |  |  | Cures (Mus musculus [12]): 0; Survival (Mus musculus [13]): 54 days
12 | N=C(N)c1ccc(OCCCCCOc2ccc(C(=N)N)cc2)cc1 [PENTAMIDINE] |  |  | 2 |  | 0 | 40.8 | 
13 | CONC(=N)c1ccc(-c2ccc(-c3ccc(C(=N)NOC)nc3)o2)cn1 | 1.31 | 1.91 |  | -0.5 |  |  | Cures (Mus musculus [12]): 0; Survival (Mus musculus [13]): 21.75 days
14 | N=C(N)c1ccc(-c2ccc(-c3ccc(C(=N)N)cc3)o2)cc1 [FURAMIDINE] |  |  | 8.9 |  | 0 | 52.5 | 
15 | CCONC(=N)c1ccc(-c2ccc(-c3ccc(C(=N)NOCC)cn3)o2)cc1 | 7.3 | 8.4 |  |  |  |  | Cures (Mus musculus [12]): 4; Survival (Mus musculus [13]): 60 days
16 | N=C(NO)c1ccc(-c2ccc(-c3ccc(/C(N)=N/O)nc3)o2)cc1 | > 11.7 |  |  |  |  |  | Cures (Mus musculus [3]): 3; Survival (Mus musculus [4]): 52.75 days
17 | N=C(N)c1ccc(-c2ccc(-c3ccc(C(=N)N)cn3)o2)cc1 |  | 0.007 | 6.6 |  | 4 | 60 | 
18 | CONC(=N)c1ccc(-c2ccc(-c3ccc(C(=N)NOC)cc3)o2)cc1 [PAFURAMIDINE] |  |  |  |  |  |  | Cures (Mus musculus [14]): 2; Survival (Mus musculus [15]): 60 days
19 | N=C(N)c1ccc(-c2ccc(-c3ccc(C(=N)N)cn3)o2)nc1 | 0.083 | 0.021 | 5.4 | 15.5 | 4 | 60 | 
20 | N=C(NO)c1ccc(-c2ccc(-c3ccc(/C(N)=N\O)cc3)o2)cc1 |  |  |  |  |  |  | Cures (Mus musculus [12]): 0; Survival (Mus musculus [13]): 50 days
21 | CO/N=C(\N)c1ccc(-c2ccc(-c3ccc(/C(N)=N/OC)cn3)o2)nc1 | 1.77 | 11.1 |  |  |  |  | Survival (Mus musculus [1]): 40 days; Cures (Mus musculus [16]): 1; Cures (Mus musculus [17]): 4; Survival (Mus musculus [15]): 60 days
22 | N=C(NO)c1ccc(-c2ccc(-c3ccc(/C(N)=N/O)nc3)o2)cn1 | > 10.5 | > 21 |  |  |  |  | Cures (Mus musculus [17]): 1; Survival (Mus musculus [15]): 30 days
